Test results taken from ChEMBL document CHEMBL1144442, “Identification from a positional scanning peptoid library of in vivo active compounds that neutralize bacterial endotoxins” (J Med Chem, 2005).
Residues, ends and D or L forms follow the SMILES beside them.

Tests used:
Mus musculus [1] = assay: Ratio of percent of Tumor necrosis factor alpha measured in the presence with respect to that measured when animals were treated only with LPS;Mice were intraperitoneally injected with 10 ug of LPS alone or premixed with 100 ug of compound; assay type: functional, organism-based
Summary of the method: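 Mice were given 10 µg LPS ip, alone or premixed with the test agent (peptoids 20 µg in PBS with 40% DMSO; polymyxin B or LALF-14 100 µg). Sera were collected after 1 h and TNF-α measured by ELISA. Values are % of the LPS-only TNF-α level, mean ± SD, seven mice per group.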

Mus musculus [2] = assay: Ratio of percent of Tumor necrosis factor alpha measured in the presence with respect to that measured when animals were treated only with LPS;Mice were intraperitoneally injected with 10 ug of LPS alone or premixed with 20 ug of each compound;ND= Not determined; assay type: functional
Summary of the method: (§1)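 Mice were given 10 µg LPS ip, either alone or premixed with 20 µg compound in PBS containing 40% DMSO. Mice were bled after 1 h and serum TNF-α was measured by ELISA. Values are % of the TNF-α in mice given LPS alone (100%), as mean ± SD of seven mice per group.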

Mus musculus [3] = assay: Ratio of percent of Tumor necrosis factor alpha measured in the presence with respect to that measured when animals were treated only with LPS;Mice were intraperitoneally injected with 10 ug of LPS alone or premixed with 20 ug of each compound; assay type: functional; summary of the method: as §1
Mus musculus [4] = species: Mus musculus; assay: In vitro inhibitory concentration necessary to neutralize Escherichia coli 1,4''-diphosphoryl lipid A; assay type: functional, organism-based
Summary of the method: (§2)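 Chromogenic Limulus amebocyte lysate assay, which detects free LPS or diphosphoryl lipid A left unneutralized by the test compound. Compounds were tested by 2-fold serial dilution. IC50 is the concentration that neutralizes 50% of the LPS or lipid A in vitro.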

Mus musculus [5] = species: Mus musculus; assay: In vitro inhibitory concentration necessary to neutralize Gram-negative bacterial lipopolysaccharide in mouse model; assay type: functional, organism-based; summary of the method: as §2

| Compound | Ratio (Mus musculus [3]) | IC50 (Mus musculus [4]) | IC50 (Mus musculus [5]; Mus musculus) | other results |
| --- | --- | --- | --- | --- |
| POLYMYXIN B [listing 1 of 2 here] | – | – | – | Ratio (Mus musculus [1]): 5 |
| CC(C)C[C@@H]1NC(=O)[C@H](CCCN=C(N)N)NC(=O)[C@H](CCCN=C(N)N)NC(=O)[C@H](Cc2ccccc2)NC(=O)[C@H]([C@@H](C)O)NC(=O)[C@@H]2CCCN2C(=O)[C@H](CCCCN)NC(=O)[C@@H](NC(=O)CN)CSSC[C@@H](C(=O)NCC(=O)O)NC(=O)[C@H](CCCCN)NC(=O)[C@H](Cc2ccc(O)cc2)NC(=O)[C@H](CCCCN)NC(=O)[C@H](Cc2c[nH]c3ccccc23)NC(=O)[C@H](CCCCN)NC1=O (HELM PEPTIDE1{G.C.K.P.T.F.R.R.L.K.W.K.Y.K.C.G}$PEPTIDE1,PEPTIDE1,2:R3-15:R3$$$V2.0) [listing 1 of 2 here] | – | – | – | Ratio (Mus musculus [2]): 67 |
| COc1ccc(CCN(CC(=O)N(CCC(c2ccccc2)c2ccccc2)CC(N)=O)C(=O)CNCCC(c2ccccc2)c2ccccc2)cc1 | 10 | > 250 µM | 50 µM | – |
| NC(=O)CN(CCC(c1ccccc1)c1ccccc1)C(=O)CN(CCC(c1ccccc1)c1ccccc1)C(=O)CNCC1CCCO1 (stereo unspecified) [TRIMER I] | 71 | 250 µM | 40 µM | – |
| POLYMYXIN B [listing 2 of 2 here] | – | – | – | IC50 (Mus musculus [5]): < 0.0001 µM |
| CC(C)C[C@@H]1NC(=O)[C@H](CCCN=C(N)N)NC(=O)[C@H](CCCN=C(N)N)NC(=O)[C@H](Cc2ccccc2)NC(=O)[C@H]([C@@H](C)O)NC(=O)[C@@H]2CCCN2C(=O)[C@H](CCCCN)NC(=O)[C@@H](NC(=O)CN)CSSC[C@@H](C(=O)NCC(=O)O)NC(=O)[C@H](CCCCN)NC(=O)[C@H](Cc2ccc(O)cc2)NC(=O)[C@H](CCCCN)NC(=O)[C@H](Cc2c[nH]c3ccccc23)NC(=O)[C@H](CCCCN)NC1=O (HELM PEPTIDE1{G.C.K.P.T.F.R.R.L.K.W.K.Y.K.C.G}$PEPTIDE1,PEPTIDE1,2:R3-15:R3$$$V2.0) [listing 2 of 2 here] | – | 40 µM | 64 µM | – |
